Results taken from ChEMBL document CHEMBL4513216, “Probing the Open Global Health Chemical Diversity Library for Multistage-Active Starting Points for Next-Generation Antimalarials” (ACS Infect Dis, 2020).

Assay: Toxicity liver stage against HepG2, at 10uM
Assay type: cell-based
Set-up: test concentration 10 uM, cell line HepG2-A16-CD81EGFP
Settings: human, HepG2-A16-CD81EGFP cells; read-out: INHIBITION
In short: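 Uninfected HepG2-A16-CD81EGFP cells, 3 × 10^3 per well, 1536-well, plated on prespotted compound at 10 μM final, parasite-free screening media added to match infected plates; puromycin 10 μM positive, DMSO 0.5% negative; run in parallel with 48 h PbLuc assay at 37 °C, 5% CO2; viability by CellTiter-Glo luminescence, normalized to controls.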

Compound	cytotoxicity at 10 µM
Cc1ccc2oc([C@H]3CCN(Cc4ccccc4)C3)nc2c1	-6.75%
Cc1noc([C@@H]2C[C@H](NC(=O)NC3CCCCC3)CN2C)n1	3.23%
CCNC(=O)N1C[C@@H]2OCC(=O)N(C(C)C)[C@@H]2C1	-0.155%
O=S1(=O)c2cnccc2OC(COc2ccccc2)CN1CC1CC1 (stereo not given)	-1.16%
CCOC(=O)[C@H]1[C@@H](O)C(=O)N(C)C12CCN(C(=O)CC(C)C)CC2	-5.12%
Cn1ccc2c(C(=O)NCCCN3CCOCC3)cccc21	-0.452%
CSCCC(C)(O)CNC(=O)Nc1ccccc1C (stereo not given)	-1.44%
Cc1cccnc1NC(=O)c1ccc(-n2cncn2)nn1	-1.52%
COc1ccc(CN2C[C@@H]3CN(CCO)C[C@@H]3C2=O)cc1	9.27%
CN1CCN(C(=O)c2n[nH]c3c2CN(C2CCOC2)CC3)CC1 (stereo not given)	1.52%
O=C(c1ccc[nH]1)N1CCOCC2(C1)CN(c1ccccc1)C(=O)CO2 (stereo not given)	-1.05%
COC(=O)CCC(=O)N1CCC2(CN(Cc3ccccc3F)C2)C1	5.58%
Cn1ncc2c1C(COCC1CC1)CN(Cc1ccncc1)C2 (stereo not given)	7.22%
CN(C)C(=O)C1OC2(CCN(C(=O)c3ccoc3)CC2)c2ccccc21 (stereo not given)	5.63%
O=C(c1cnccn1)N1CCN(Cc2ccncc2)c2ncccc2C1	-2.72%
O=C(N[C@@H]1CN(Cc2ccsc2)[C@@H]2CCCO[C@@H]21)C1CC1	-5.47%
O=C(NCc1ccco1)[C@@]12CCO[C@@H]1CCN(CCN1CCCC1)C2	-3.47%
Cc1cc(-c2cc(N)c(=O)n(CC(=O)N3CCCC(C)C3)n2)c(C)o1 (stereo not given)	4.62%
CCS(=O)(=O)N1CCC(c2nc(C)c(C)c(N3CCCC3)n2)CC1	1.27%
Cc1nc(C2CCN(S(=O)(=O)c3ccc(Cl)cc3)CC2)n[nH]1	10.6%
CC(C#N)NS(=O)(=O)c1cccc(C(C)C)c1 (stereo not given)	0.846%
COc1cccnc1NC(=O)COC1CCCC1	8.06%
COC(C)C(=O)NS(=O)(=O)c1cccc2cc(C)cnc12 (stereo not given)	-6.55%
CCCc1noc(C(C)S(=O)(=O)Cc2nc(C3CC3)no2)n1 (stereo not given)	-9.02%
Cc1oc(NC(=O)C(C)N2CCN(CCO)CC2)c(C#N)c1C (stereo not given)	-13.6%
COc1ncccc1CNC(=O)CN1CCCCCC1=O	-10.4%
CC(C)N(Cc1ccc(C#N)cc1)Cc1nnsc1Cl	12.6%

Compound	cytotoxicity at 10 µM
COc1cc2c(cc1OC)S(=O)(=O)N(Cc1cccc(C)c1)C2=O	5.98%
Cc1nc2n(n1)CC(NCC(=O)N(C)Cc1cccs1)CC2 (stereo not given)	-0.189%
CNC(=O)C(C)(C)CNC(=O)Nc1ccncc1C	-12.1%
Cc1cn2nc(N3CCCC3C(=O)N3CCOCC3)sc2n1 (stereo not given)	-3%
CC(C)c1cc(CNC(=O)Nc2cc(F)cc(N3CCCC3)c2)on1	1.57%
O=C1CC(N(C(=O)CCc2cc(F)ccc2F)C2CC2)C(=O)N1 (stereo not given)	3.62%
Cn1cc(CNc2cnn(CC3CCCO3)c2)c(-c2ccncc2)n1 (stereo not given)	4.4%
COc1ccc(CNC2CCN(c3ccccc3)C2)c(OC)c1OC (stereo not given)	7.49%
CN(C)CCN(Cc1cccc(C(F)(F)F)c1)C(=O)c1cc[nH]n1	1.39%
CO[C@H]1CO[C@@]2(CCCN(C(=O)C3CC=CC3)C2)C1	-98.6%
CCn1nc(C)c(CCNC(=O)c2cccc(NCC(=O)O)c2)c1C	15.2%
CN(C)C[C@@H]1CN(C2CCN(c3ccccc3Cl)CC2)C[C@@H]1CO	-10.1%
CC(C)CN1CCCC1c1ccc(C(=O)Nc2cc[nH]n2)s1 (stereo not given)	10.3%
COCCN(Cc1cnn(C)c1)C(=O)C1COc2c(cccc2OC)C1 (stereo not given)	-11.9%
CC(C)c1nc(C(=O)N2CCCC(N)CC2)cs1 (stereo not given)	-2.56%
COCCNc1nc2c(c(NCC3CCOC3)n1)CCNCC2 (stereo not given)	-2.85%
COc1ccc(CNC(=O)CCN2CCOC(C(F)(F)F)C2)cc1 (stereo not given)	4.3%
O=C(C1CC(=O)N(C2CCCC2)C1)N1CCN(CCn2cccc2)CC1 (stereo not given)	12.8%
CCc1nc(C2CCCN2CC(=O)Nc2cc(C)on2)no1 (stereo not given)	-3.08%
CCc1nnc(CN2CCCCC2Cn2nc(C)nc2C)o1 (stereo not given)	-2.4%
CC1CCN(CCNC(=O)C(C)n2cncn2)CC1 (stereo not given)	-9.12%
Cc1ccoc1C(=O)NC1CCN(CC(=O)N(C)c2ccccc2)CC1	-2.93%
CC(c1nc(C(C)(C)C)no1)N1CCN(Cc2ccco2)CC1 (stereo not given)	-5.02%
CN(C)c1cc(C(=O)N2CCCC2c2cnn(C)c2)ccn1 (stereo not given)	-1.39%
CCCN(CC)c1ccc(C(=O)N2CCCC2c2cnn(C)c2)cn1 (stereo not given)	-6.75%
CN(C)S(=O)(=O)c1ccc(CN2CCCC2c2cccs2)o1 (stereo not given)	-3.31%
Cn1cc(C2CCCN2C(=O)c2ccc(NC3CC3)nc2)cn1 (stereo not given)	-14.4%

Compound	cytotoxicity at 10 µM
CCc1nnc2n1CCN(CC(O)c1ccc3c(c1)OCCO3)C2 (stereo not given)	-7.3%
Cc1ccccc1OCCCC(=O)NCC1CN(C)CCO1 (stereo not given)	-8.69%
Cc1cnn(CC2CCCN2Cc2cc(C)no2)c1 (stereo not given)	-1.66%
CCCc1noc(CN2CCC(C(=O)Nc3cnn(CC)c3)CC2)n1	-0.988%
CCOc1ncccc1CNCc1c(C(C)C)nn(C)c1N(C)C	-8.19%
Cc1ccc(CNC(=O)CN2C=Nc3ccccc3S2(=O)=O)s1	0.347%
Cc1ccc(CC(=O)N2CSCC2C(=O)N(C)Cc2ccco2)o1 (stereo not given)	-4.32%
CC(NC(=O)c1ccc2c(c1)OCC(=O)N2)c1ccccc1F (stereo not given)	-4.42%
CC(=O)Nc1nc(C(=O)N2CCCC(c3cc(C)[nH]n3)C2)cs1 (stereo not given)	-8.85%
Cc1ccc(N2CCCN(C(=O)C(C(C)C)n3cncn3)CC2)nn1 (stereo not given)	-5.99%
O=C(c1cccc(Cn2ccnc2)c1)N1CCCC(n2ccnc2)C1 (stereo not given)	-6.61%
Cc1ccc(C(=O)N2CCN(Cc3nc(C(C)C)no3)CC2)c(=O)[nH]1	-7.67%
N#Cc1cc(NS(=O)(=O)c2ccc(C(=O)O)cc2F)ccc1F	-10.9%
Cc1cccc(NC(=O)NCCCn2nc3ccccn3c2=O)c1C	-6.73%
O=C(c1cc2cc(F)ccc2[nH]1)N1CCC(Nc2cccnn2)CC1	-5.97%
CC(c1cccc(S(N)(=O)=O)c1)N(C)CCOc1ccccc1 (stereo not given)	-3.83%
CC(Cn1cncc1-c1cnn(Cc2ccccc2)c1)N1CCCCC1 (stereo not given)	6.58%
COCC1CN(Cc2ccsc2)Cc2nn(C)cc21 (stereo not given)	5.15%
CNC(=O)[C@H]1C[C@@H]2CN(Cc3c(C)noc3C)C[C@@H]2N1C(C)=O	-108%
Cc1cc(C(=O)N2CCC3(C2)CN(c2cccnc2)C(=O)CN3C)[nH]n1 (stereo not given)	5.2%
COc1ccc(CN2C[C@H]3CN(Cc4ccncc4)C(=O)[C@H]3C2)cc1	4.35%
c1cncc(COC[C@@H]2CCC[C@]23CNCCO3)c1	-96.1%
O=C([C@H]1C[C@H]2OCC[C@H]2N(C(=O)c2ccccn2)C1)N1CCCCO1	13.1%
COCC1CC2(CCN(Cc3cccnc3)CC2)CN1c1ncccn1 (stereo not given)	3.71%
CSc1nccc(N2C[C@H]3CC[C@@H](C2)N(CC2CCC2)C3=O)n1	1.88%
CC1CCCN(S(=O)(=O)NCCNC(=O)c2ncccc2O)C1 (stereo not given)	3.07%
